pEC50: −log10 of the molar value. The source made the active and inactive calls.
How the values were obtained:
molinema dessetae [1] = experiment: Antifilarial activity against Molinema dessetae in vivo against male adult worms at a dose of 200 mg/kg subcutaneously once a day for 5 days; Inactive; format: functional, organism-based; design: dose 200 mg/kg
Outline: (§1)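 Proechimys oris of both sexes were each infected with 200 infective larvae dissected from Aedes aegypti mosquitoes. Microfilaremia was checked, and the rodents were treated 150–180 days post-infection. Compound was given subcutaneously as a 1% carboxymethylcellulose suspension once daily for 5 consecutive days. Microfilaremia was followed for 6 weeks, then adult male and female worms were counted at autopsy. A compound was scored active if no males and ≤1.6 females were found (p = 0.12).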

[2] = Effective concentration of compound necessary to kill 50% of infective larvae of Molinema dessetae after 7 days was determined in vitro; format: functional
molinema dessetae [3] = experiment: Antifilarial activity against Molinema dessetae in vivo against female adult worms at a dose of 200 mg/kg subcutaneously once a day for 5 days; Inactive; format: functional, organism-based; design: dose 200 mg/kg; outline: as §1
[4] = Antifilarial activity against Molinema dessetae in vivo in Proechimys oris the natural host at a dose of 200 mg/kg subcutaneously once a day for 5 days. Value is expressed as number of infected P. oris.; format: functional; conditions: route subcutaneous; outline: as §1
molinema dessetae [5] = test system: molinema dessetae;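 further: in vitro assay on infective-stage larvae, EC90 being the concentration lethal to 90% of larvae after 7 days of exposure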
molinema dessetae [6] = experiment: Effective concentration of compound necessary to kill 90% of infective larvae of Molinema dessetae after 7 days was determined in vitro; Value ranges from 100-500; format: functional
Outline: (§2)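 Infective larvae from the intermediate host were decontaminated and held 20 per 1.5 mL in a biphasic medium: L929 feeder layer with RPMI and fetal calf serum (90:10), plus penicillin and streptomycin. Compound solutions at several concentrations were made in DMSO, and 10 μL of each was added. After 7 days, survival was corrected by control, in duplicate runs. EC ranges are given in μM.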

[7] = Effective concentration of compound necessary to kill 50% of infective larvae of Molinema dessetae after 7 days was determined in vitro; Value ranges from 20-100; format: functional; outline: as §2
molinema dessetae [8] = experiment: Antifilarial activity against Molinema dessetae in vivo against female adult worms at a dose of 100 mg/kg subcutaneously once a day for 5 days; Inactive; format: functional, organism-based; design: dose 100 mg/kg; outline: as §1
[9] = Antifilarial activity against Molinema dessetae in vivo in Proechimys oris the natural host at a dose of 100 mg/kg subcutaneously once a day for 5 days. Value is expressed as number of infected P. oris.; format: functional; conditions: route subcutaneous; outline: as §1
molinema dessetae [10] = experiment: Antifilarial activity against Molinema dessetae in vivo against male adult worms at a dose of 100 mg/kg subcutaneously once a day for 5 days; Inactive; format: functional, organism-based; design: dose 100 mg/kg; outline: as §1
molinema dessetae [11] = experiment: Effective concentration of compound necessary to kill 90% of infective larvae of Molinema dessetae after 7 days was determined in vitro; Value ranges from 20-100; format: functional; outline: as §2
[12] = Effective concentration of compound necessary to kill 50% of infective larvae of Molinema dessetae after 7 days was determined in vitro; Value ranges from 100-500; format: functional; outline: as §2
molinema dessetae [13] = experiment: Antifilarial activity against Molinema dessetae in vivo in Proechimys oris the natural host at a dose of 0.2 mg/kg subcutaneously once a day for 5 days. Value is expressed as number of infected P. oris.; format: functional, organism-based; design: dose 0.2 mg/kg
molinema dessetae [14] = experiment: Antifilarial activity against Molinema dessetae in vivo against female adult worms at a dose of 0.2 mg/kg subcutaneously once a day for 5 days; Active; format: functional, organism-based; design: dose 0.2 mg/kg
molinema dessetae [15] = experiment: Antifilarial activity against Molinema dessetae in vivo against male adult worms at a dose of 0.2 mg/kg subcutaneously once a day for 5 days; Active; format: functional, organism-based; design: dose 0.2 mg/kg
molinema dessetae [16] = experiment: Antifilarial activity against Molinema dessetae in vivo against male adult worms at a dose of 10 mg/kg subcutaneously once a day for 5 days; Active; format: functional, organism-based; design: dose 10 mg/kg; outline: as §1
[17] = Antifilarial activity against Molinema dessetae in vivo in Proechimys oris the natural host at a dose of 10 mg/kg subcutaneously once a day for 5 days. Value is expressed as number of infected P. oris.; format: functional; conditions: route subcutaneous; outline: as §1
molinema dessetae [18] = experiment: Antifilarial activity against Molinema dessetae in vivo against female adult worms at a dose of 10 mg/kg subcutaneously once a day for 5 days; Active; format: functional, organism-based; design: dose 10 mg/kg; outline: as §1
molinema dessetae [19] = experiment: Antifilarial activity against Molinema dessetae in vivo against male adult worms at a dose of 200 mg/kg subcutaneously once a day for 5 days; Active; format: functional, organism-based; design: dose 200 mg/kg; outline: as §1
molinema dessetae [20] = experiment: Antifilarial activity against Molinema dessetae in vivo against female adult worms at a dose of 200 mg/kg subcutaneously once a day for 5 days; Active; format: functional, organism-based; design: dose 200 mg/kg; outline: as §1

Row | Compound | EC90 (molinema dessetae [5]) [µM] | Activity (molinema dessetae [1]) | pEC50 [2] | Activity (molinema dessetae [3]) | Activity [4] | other results
1 | O=S(=O)([C@@H]1O[C@@H]1c1ccccc1)N1CCOCC1 |  | inactive |  | inactive | 2 | EC90 (molinema dessetae [6]): 500 µM; pEC50 [7]: 4.00
2 | O=S(=O)(C1OC1c1ccccc1)N1CCN(c2ccccc2)CC1 (centres undefined) |  |  |  |  |  | Activity (molinema dessetae [8]): inactive; Activity [9]: 2; pEC50 [7]: 4.00; Activity (molinema dessetae [10]): inactive; EC90 (molinema dessetae [11]): 100 µM
3 | C1COCCN1 [MORPHOLINE] | > 500 |  | < 3.30 |  |  | 
4 | Cc1ccc(C2OC2S(=O)(=O)N2CCN(C)CC2)cc1 (centres undefined) |  | inactive |  | inactive | 2 | EC90 (molinema dessetae [6]): 500 µM; pEC50 [7]: 4.00
5 | CN1CCN(S(=O)(=O)[C@@H]2O[C@H]2c2ccccc2)CC1 |  |  |  |  |  | Activity (molinema dessetae [16]): Active; pEC50 [7]: 4.00; Activity [17]: 4; Activity (molinema dessetae [18]): Active; EC90 (molinema dessetae [11]): 100 µM
6 | O=S(=O)(C1OC1c1ccc(Cl)cc1)N1CCOCC1 (centres undefined) |  | inactive |  | inactive | 2 | EC90 (molinema dessetae [6]): 500 µM; pEC50 [7]: 4.00
7 | CN(C)S(=O)(=O)[C@@H]1O[C@@H]1c1ccccc1 |  |  |  |  |  | EC90 (molinema dessetae [6]): 500 µM; pEC50 [12]: 3.30
8 | O=[N+]([O-])c1ccc(C2OC2S(=O)(=O)N2CCOCC2)cc1 (centres undefined) | < 20 |  | > 4.70 |  |  | 
9 | O=S(=O)(C1OC1c1ccc(Cl)c(Cl)c1)N1CCOCC1 (centres undefined) |  |  | > 4.70 |  | 2 | Activity (molinema dessetae [20]): Active; Activity (molinema dessetae [19]): Active; EC90 (molinema dessetae [11]): 100 µM
10 | CN1CCN(S(=O)(=O)CC(=O)c2ccccc2)CC1 | > 500 |  | < 3.30 |  |  | 

The next lines start with results.

Row | EC90 (molinema dessetae [5]) [µM] | Compound | Activity (molinema dessetae [1]) | pEC50 [2] | Activity (molinema dessetae [3]) | Activity [4] | other results
11 | < 20 | Cc1ccccc1C1OC1S(=O)(=O)N1CCOCC1 (centres undefined) | inactive | > 4.70 | inactive | 1 | 
12 | > 500 | O=C(CS(=O)(=O)N1CCOCC1)c1ccccc1 | inactive | < 3.30 | inactive | 2 | 
13 | > 500 | CN1CCN(S(=O)(=O)/C=C/c2ccccc2)CC1 | inactive |  | inactive | 1 | pEC50 [12]: 3.30
14 | < 20 | IVERMECTIN |  |  |  |  | Activity (molinema dessetae [13]): 2; Activity (molinema dessetae [14]): Active; Activity (molinema dessetae [15]): Active
15 | > 500 | C[C@@H]1O[C@H]1S(=O)(=O)N1CCOCC1 | inactive | < 3.30 | inactive | 2 | 
16 | > 500 | CN(C)S(=O)(=O)C#Cc1ccccc1 |  |  | inactive | 2 | Activity (molinema dessetae [19]): Active; pEC50 [12]: 3.30
17 | > 500 | C[C@H]1O[C@H]1S(=O)(=O)N1CCOCC1 |  |  |  |  | pEC50 [12]: 3.30
18 | < 20 | Cc1cccc(C2OC2S(=O)(=O)N2CCOCC2)c1 (centres undefined) | inactive | > 4.70 | inactive | 2 | 
19 | > 500 | C[C@]1(c2ccccc2)O[C@@H]1S(=O)(=O)N1CCOCC1 | inactive | < 3.30 | inactive | 2 | 
20 | > 500 | CCN(CC)C(=O)N1CCN(C)CC1 [DIETHYLCARBAMAZINE] |  | < 3.30 |  | 2 | Activity (molinema dessetae [20]): Active; Activity (molinema dessetae [19]): Active
21 | > 500 | CN1CCN(S(=O)(=O)C2CC2c2ccccc2)CC1 (centres undefined) | inactive |  | inactive | 2 | pEC50 [12]: 3.30
